Experimental data from ChEMBL document CHEMBL1144077, “Cytotoxic lignans of Justicia ciliata” (J Nat Prod, 1999).
Values after ≈ are worked out from the molar mass of the structure shown. Active and inactive are the calls of the source. The rule behind the calls is not given here. Starred links: 1 amine or outer side, 2 acyl side, 3 side chain; linkers in the order of their positions; H or OH if unused. Positions of bridges follow the written chain, without caps; N, C: chain ends. Non-standard residues stand in square brackets, D forms with d. Residues, ends and D or L forms follow the SMILES beside them. Chains are numbered I, II in the order given. Actinocin(1to9) = Cc1c2oc3c(C)ccc(C(=O)[*:2])c3nc-2c(C(=O)[*:1])c(N)c1=O; NMeV = CN[C@H](C(=O)O)C(C)C; Sar = CNCC(=O)O

How the values were obtained:
T-24 = assay: Cytotoxicity against human T24 cells after 6 days by MTT assay; type: functional; details: for EC50: T-24, 144 h, read-out: ED50 (the source's name)
In short: (§1)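 Human lines kept in DMEM with 10% FBS, 2 mM glutamine, penicillin/streptomycin. 1-3 × 10^3 cells/100 µL seeded, 6 h attachment, then medium replaced with fresh medium (plus 10 mM HEPES pH 7.3) holding a range of drug concentrations. Exposure 6 days, 37 °C, CO2. MTT (1 mg/mL stock, 10 µL) for 4 h, DMSO solubilization, absorbance 550 nm. ED50 in µg/mL.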

Ca-Ski = assay: Cytotoxicity against human CaSki cells after 6 days by MTT assay; type: functional; details: for EC50: 144 h, read-out: ED50 (the source's name); in short: as §1
SiHa = assay: Cytotoxicity against human SiHa cells after 6 days by MTT assay; type: functional; details: for EC50: Homo sapiens, SiHa, 144 h, read-out: ED50 (the source's name); in short: as §1
HT-3 = assay: Cytotoxicity against human HT-3 cells after 6 days by MTT assay; type: functional; details: for EC50: Homo sapiens, HT-3, 144 h, read-out: ED50 (the source's name); in short: as §1
[1] = (§2) Cytotoxicity against human PLC/PRF/5 cells after 6 days by MTT assay; type: functional; details: PLC-PRF-5, 144 h, read-out: ED50 (the source's name); in short: as §1
[2] = Cytotoxicity against mouse NIH/3T3-212 cells after 6 days by MTT assay; type: cell-based; details: for CC50 at 144 h: NIH/3T3-212 cells, read-out: ED50; for Activity: 144 h
In short: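 212 cells (NIH/3T3 carrying inducible Ha-ras) kept in alpha-MEM with 10% calf serum and antibiotics. 1-3 × 10^3 cells/100 µL seeded, 6 h attachment, then fresh HEPES-supplemented (10 mM, pH 7.3) medium with graded drug concentrations for 6 days at 37 °C. MTT 4 h, DMSO dissolution, read at 550 nm. ED50 in µg/mL.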

PLC-PRF-5 = assay: as §2; type: functional; in short: as §1

Row | Structure (SMILES) | EC50 (T-24) [µg/mL] | EC50 (Ca-Ski) [µg/mL] | EC50 (SiHa) [µg/mL] | EC50 (HT-3) [µg/mL] | EC50 [1] [µg/mL] | CC50 at 144 h [2] [µg/mL] | Activity (T-24) | Activity (Ca-Ski) | Activity (SiHa) | Activity (HT-3) | Activity (PLC-PRF-5) | Activity [2] | ED50 (SiHa) [×10⁻⁴ ug/ml] | ED50 (HT-3) [×10⁻⁴ ug/ml]
1 | COc1cc2c(OC)c3c(c(-c4ccc5c(c4)OCO5)c2cc1OC)C(=O)OC3 [JUSTICIDIN A] | 0.002 (≈ 0.00507 µM) | 0.003 (≈ 0.00761 µM) | 0.0074 (≈ 0.0188 µM) | 0.0018 (≈ 0.00456 µM) | 0.0022 (≈ 0.00558 µM) | 0.0227 (≈ 0.0576 µM) |  |  |  |  |  |  |  | 
2 | COc1ccc(-c2c3c(c(OC)c4cc(OC)c(OC)cc24)COC3=O)cc1OC [CILINAPHTHALIDE B] |  |  |  |  |  |  | inactive | inactive | inactive | inactive | inactive | Not Active |  | 
3 | COc1ccc(-c2c3c(c(O)c4cc5c(cc24)OCO5)COC3=O)cc1OC |  |  |  |  |  |  | inactive | inactive | inactive | inactive | inactive | Not Active |  | 
4 | COc1cc2c(OC)c3c(c(-c4ccc5c(c4)OCO5)c2cc1OC)COC3=O [NEOJUSTICIN B] |  |  |  |  |  |  | inactive | inactive | inactive | inactive | inactive | Not Active |  | 
5 | Cc1c2oc3c(C)ccc(C(=O)N[C@@H]4C(=O)N[C@H](C(C)C)C(=O)N5CCC[C@H]5C(=O)N(C)CC(=O)N(C)[C@@H](C(C)C)C(=O)O[C@@H]4C)c3nc-2c(C(=O)N[C@@H]2C(=O)N[C@H](C(C)C)C(=O)N3CCC[C@H]3C(=O)N(C)CC(=O)N(C)[C@@H](C(C)C)C(=O)O[C@@H]2C)c(N)c1=O [DACTINOMYCIN] (I: T[dV]P[Sar][NMeV] / II: T[dV]P[Sar][NMeV]; ester I:1-I:C, II:1-II:C; linker I:N-II:N via Actinocin(1to9)) | 0.0015 (≈ 0.00119 µM) | 0.0019 (≈ 0.00151 µM) |  |  | 0.0014 (≈ 0.00112 µM) |  |  |  |  |  |  |  | 8.1 | 5.6
6 | COC(=O)C(Cc1ccc2c(c1)OCO2)C(Cc1ccc2c(c1)OCO2)C(=O)OC (stereo not drawn) |  |  |  |  |  |  | inactive | inactive | inactive | inactive | inactive | Not Active |  | 
7 | COc1cc(-c2c3c(c(OC)c4cc(OC)c(OC)cc24)COC3=O)ccc1O [CILINAPHTHALIDE A] | 1.3 (≈ 3.28 µM) | 3 (≈ 7.57 µM) | 6.4 (≈ 16.1 µM) | 0.3 (≈ 0.757 µM) | 12 (≈ 30.3 µM) | > 8 |  |  |  |  |  |  |  | 
8 | COc1c2c(c(-c3ccc4c(c3)OCO4)c3cc4c(cc13)OCO4)C(=O)OC2 [TAIWANIN E METHYL ETHER] | 5 (≈ 13.2 µM) | > 8 | 6.1 (≈ 16.1 µM) | 2.6 (≈ 6.87 µM) | 6.8 (≈ 18 µM) | > 8 |  |  |  |  |  |  |  | 
9 | COc1ccc(-c2c3c(c(OC)c4cc5c(cc24)OCO5)COC3=O)cc1OC [CHINENSINAPHTHOL METHYL ETHER] |  |  |  |  |  |  | inactive | inactive | inactive | inactive | inactive | Not Active |  | 
